Test results taken from ChEMBL document CHEMBL5150070, “Tricyclic SpiroLactams Kill Mycobacteria In Vitro and In Vivo by Inhibiting Type II NADH Dehydrogenases” (J Med Chem, 2022).
Values after ≈ are worked out from the molar mass of the structure shown. Active and inactive are the calls of the source. The calls are words filed in the database; no cut-off is given here.

Tests used:
[1] = test system: Mycobacterium tuberculosis; experiment: Antimycobacterial activity against Mycobacterium tuberculosis H37Rv assessed as reduction in bacterial cell growth by measuring resazurin reduction incubated for 6 days by fluorescence microplate based assay; assay type: functional; details: time 6 day
[2] = biological target: T1, Type II NADH:quinone oxidoreductase NdhA (Mycobacterium tuberculosis, UniProt P95200); experiment: Inhibition of Mycobacterium smegmatis MC2 155 recombinant ndhA assessed as rate of NADH oxidation in the presence of an electron acceptor menadione; parameters: species or system Mycolicibacterium smegmatis
T1 sequence (P95200 whole entry): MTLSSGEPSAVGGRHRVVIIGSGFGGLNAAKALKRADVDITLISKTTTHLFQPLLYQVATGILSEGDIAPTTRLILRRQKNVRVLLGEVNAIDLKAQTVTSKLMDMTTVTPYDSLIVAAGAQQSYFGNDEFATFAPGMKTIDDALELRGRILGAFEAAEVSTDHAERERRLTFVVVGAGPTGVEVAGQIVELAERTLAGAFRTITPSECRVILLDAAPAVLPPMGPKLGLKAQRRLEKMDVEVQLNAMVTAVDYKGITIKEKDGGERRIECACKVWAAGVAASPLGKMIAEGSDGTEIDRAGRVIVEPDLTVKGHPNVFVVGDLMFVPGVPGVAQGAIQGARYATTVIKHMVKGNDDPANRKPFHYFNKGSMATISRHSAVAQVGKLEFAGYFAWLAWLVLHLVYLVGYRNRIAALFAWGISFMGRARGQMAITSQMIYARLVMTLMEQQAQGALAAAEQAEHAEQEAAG

[3] = biological target: Type II NADH:quinone oxidoreductase Ndh (Mycobacterium tuberculosis, UniProt P95160); experiment: Inhibition of Mycobacterium tuberculosis recombinant type II NADH dehydrogenase ndh expressed in Escherichia coli assessed as rate of NADH oxidation in the presence of an electron acceptor menadione
Outline: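 Purified N-terminal MBP-tagged Mtb Ndh (Rv1854c) expressed in E. coli, 70 nM, with 500 µM NADH in 50 mM HEPES pH 7.1 (K₂HPO₄). Compound pre-incubated 15 min at 25°C, reaction started with 100 µM menadione. NADH oxidation followed at 340 nm every 60 s. Rate taken from linear slope; IC50 is the mean ± SD of at least 3 independent experiments.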

[4] = Toxicity in noninfected zebrafish larvae assessed as toxic effect; parameters: species or system Danio rerio; details: in vivo
Mycobacterium marinum [5] = experiment: Antibiotic activity against Mycobacterium marinum M strain assessed as reduction in bacterial cell growth by measuring resazurin reduction incubated for 6 days by fluorescence microplate based assay; assay type: functional; details: 144 h, time 6 day
[6] = test system: Mycobacterium tuberculosis; experiment: Antibiotic activity against Mycobacterium tuberculosis H37Rv assessed as reduction in bacterial cell growth by measuring resazurin reduction incubated for 6 days by fluorescence microplate based assay; assay type: functional; details: 144 h, time 6 day
[7] = test system: Mycobacteroides abscessus; experiment: Antibiotic activity against Mycobacterium abscessus CIP104536, Smooth variant assessed as reduction in bacterial cell growth by measuring resazurin reduction incubated for 6 days by fluorescence microplate based assay; assay type: functional; details: 144 h, time 6 day
Mycobacterium marinum [8] = experiment: In vivo antimycobacterial efficacy in Mycobacterium marinum expressing Wasabi infected zebrafish larvae assessed as prolongation of survival at 9.6 uM treated for 4 days after 1 day post infection; assay type: functional, organism-based; details: time 4.0 day
Outline: (§1)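 Golden mutant or Tg(mpeg1:mCherry) zebrafish embryos were dechorionated and anaesthetised in 0.016% tricaine. At 30 hpf, 2–3 nL containing about 200–250 cfu of Wasabi-expressing M. marinum M (pTEC15) was injected into the caudal vein. The inoculum was confirmed by plating on 7H10. Embryos were kept in E3 at 28.5 °C, 12 per well, to follow infection and survival.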

Klebsiella pneumoniae = experiment: Antibiotic activity against Klebsiella pneumoniae LMG 2095 assessed as reduction in bacterial cell growth by measuring resazurin reduction incubated for 6 days by fluorescence microplate based assay; assay type: functional; details: LMG 2095, 144 h, time 6 day
[9] = test system: Mycobacterium tuberculosis; experiment: Bactericidal activity against replicating Mycobacterium tuberculosis H37Rv assessed as reduction in colony forming unit measured at 2 to 4 times of MIC after 1 to 2 weeks; assay type: functional; details: time 1-2 weeks
Outline: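 Mid-log H37Rv in 7H9-GTy-OADC diluted to OD600 0.02 (~1×10⁶ cfu/mL) and exposed to compound in 96-well replica plates for 1 or 2 weeks. For the 3 lowest concentrations without visible growth, serial 10-fold dilutions plated on 7H11-OADC and cfu counted over 6 weeks at 37°C. Four independent experiments; log10 cfu/mL ± SD.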

[10] = test system: Mycolicibacterium smegmatis; experiment: Antibiotic activity against Mycobacterium smegmatis mc2155 assessed as reduction in bacterial cell growth by measuring resazurin reduction incubated for 6 days by fluorescence microplate based assay; assay type: functional; details: mc2155, 144 h, time 6 day
Mycobacterium avium = experiment: Antibiotic activity against Mycobacterium avium TMC 724, ATCC-25291 assessed as reduction in bacterial cell growth by measuring resazurin reduction incubated for 6 days by fluorescence microplate based assay; assay type: functional; details: TMC 724, ATCC-25291, 144 h, time 6 day
Pseudomonas aeruginosa = experiment: Antibiotic activity against Pseudomonas aeruginosa POA1 assessed as reduction in bacterial cell growth by measuring resazurin reduction incubated for 6 days by fluorescence microplate based assay; assay type: functional; details: POA1, 144 h, time 6 day
Bacillus subtilis = experiment: Antibiotic activity against Bacillus subtilis ATCC6633 assessed as reduction in bacterial cell growth by measuring resazurin reduction incubated for 6 days by fluorescence microplate based assay; assay type: functional; details: ATCC6633, 144 h, time 6 day
[11] = test system: Mycobacterium tuberculosis; experiment: Inhibition of Ndh2 in Mycobacterium tuberculosis assessed as increase in NADH/NAD+ ratio at 600 nM measured after 24 hrs
Outline: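 Mid-log H37Rv diluted to OD600 0.3 and exposed to compound at 37°C for 2 and 24 h. Pellets extracted in 0.2 M HCl (NAD⁺) or 0.2 M NaOH (NADH), bead-milled, heated 55°C 10 min, neutralised. NAD/NADH-Glo luminescence read against an NADH standard curve, corrected for OD600. Three independent experiments, duplicate technical replicates.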

Escherichia coli [12] = experiment: Antibiotic activity against Escherichia coli BW25113 assessed as reduction in bacterial cell growth by measuring resazurin reduction incubated for 6 days by fluorescence microplate based assay; assay type: functional; details: BW25113, 144 h, time 6 day
Outline: (§2)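 E. coli BW25113, E. coli ΔtolC and S. aureus SH1000 were cultured and tested in cation-adjusted Mueller Hinton II broth. Viability was read by adding resazurin and measuring resorufin fluorescence at Ex 530 nm / Em 590 nm.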

Mycobacterium marinum [13] = experiment: in vivo antimycobacterial efficacy in Mycobacterium marinum infected zebrafish larvae assessed as reduction in bacterial burden at 0.25 to 2 micog/ml measured after 2 to 4 days off post infection; assay type: functional, organism-based; details: time 2-4 day
Escherichia coli [14] = experiment: Antibiotic activity against Escherichia coli deltatolC BW25113 deltatolC assessed as reduction in bacterial cell growth by measuring resazurin reduction incubated for 6 days by fluorescence microplate based assay; assay type: functional; details: 144 h, time 6 day; outline: as §2
[15] = Octanol/PBS partition coefficient, logD of compound at pH 7.4 measured after 2 hrs by shake flask method; assay type: physicochemical; details: octanol/water, pH 7.4, 2 h
Outline: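 A 10 mM DMSO stock was diluted 50-fold into 1:1 octanol:PBS pH 7.4 and shaken gently for 2 h at room temperature. Each phase was diluted 50-fold in MeOH and quantified by LC-MS/MS. LogD = log of the octanol/PBS concentration ratio from mass signals. Run in triplicate.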

Staphylococcus aureus = experiment: Antibiotic activity against Staphylococcus aureus SH1000 assessed as reduction in bacterial cell growth by measuring resazurin reduction incubated for 6 days by fluorescence microplate based assay; assay type: functional; details: SH1000, 144 h, time 6 day; outline: as §2
[16] = test system: Mycobacterium tuberculosis; experiment: Inhibition of Ndh2 in Mycobacterium tuberculosis assessed as decrease in ATP concentration measured after 24 hrs; details: DDE = dose-dependent effect
Outline: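 Log-phase H37Rv diluted to OD600 0.01 in complete 7H9 and exposed in 96-well plates to compound added from a 100× DMSO stock, at 37°C. ATP measured with BacTiter-Glo luminescence after 4 and 24 h; three independent experiments.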

[17] = test system: Mycobacterium tuberculosis; experiment: Antimycobacterial activity against Mycobacterium tuberculosis H37Rv infected in human A-THP1 macrophages assessed as viability of infected macrophages incubated for 96 hrs by fluorescence microplate assay; assay type: functional, organism-based
Outline: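 THP-1 cells differentiated with 50 ng/mL PMA for 72 h, infected with log-phase H37Rv (MOI 10, 2 h), and extracellular bacteria killed with 50 µg/mL amikacin for 1 h. Cells detached and seeded at 5×10⁵/mL in RPMI-10% FBS with PMA onto pre-dispensed compound, 96 h at 37°C, 5% CO₂. Macrophage viability by 0.05% resazurin fluorescence.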

[18] = Metabolic stability in mouse liver microsomes; assay type: ADME, Microsome
Mycobacterium marinum [19] = experiment: In vivo antimycobacterial efficacy in Mycobacterium marinum expressing Wasabi infected zebrafish larvae assessed as prevention of bacterial infection foci at 0.25 to 2 ug/ml treated for 2 to 4 days after 1 day post infection; assay type: functional, organism-based; details: dose 0.25-2 µg/ml, time 2-4 day; outline: as §1
[20] = test system: Mycobacterium tuberculosis; experiment: Bactericidal activity against Non-replicating Mycobacterium tuberculosis ss18b-lux assessed as decrease in colony forming unit measured at 4.8 uM after 1 weeks; assay type: functional
Outline: (§3)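 Streptomycin-dependent 18b-lux starved of streptomycin for 14 days (OD600 reset to 0.2 on days 7 and 13) to become non-replicating. Diluted to OD600 0.15 on dispensed compound and held at 37°C. On day 7, active wells plated on 7H11-OADC with 50 µg/mL streptomycin and incubated up to 8 weeks for cfu.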

[21] = test system: Mycobacterium tuberculosis; experiment: Bactericidal activity against Non-replicating Mycobacterium tuberculosis ss18b-lux assessed as bacterial killing by measuring CFU after 1 week; assay type: functional, organism-based; details: time 1.0 weeks, DDE = dose-dependent effect; outline: as §3
Mycobacterium marinum [22] = experiment: In vivo antimycobacterial efficacy in Mycobacterium marinum expressing Wasabi infected zebrafish larvae assessed as prolongation of survival treated for 4 days after 1 day post infection; assay type: functional, organism-based; details: dose 0.3-1.2 µM, time 4.0 day, DDE = dose-dependent effect; outline: as §1
Mycobacterium marinum [23] = experiment: In vivo antimycobacterial efficacy in Mycobacterium marinum expressing Wasabi infected zebrafish larvae assessed as prolongation of survival time at 4.8 uM treated for 4 days after 1 day post infection; assay type: functional; details: time 4 day
[24] = test system: Mycobacteroides abscessus; experiment: Antibiotic activity against Mycobacterium abscessus CIP104536, Rough variant assessed as reduction in bacterial cell growth by measuring resazurin reduction incubated for 6 days by fluorescence microplate based assay; assay type: functional; details: 144 h, time 6 day
Acinetobacter baumannii = experiment: Antibiotic activity against Acinetobacter baumannii LMG-17978 assessed as reduction in bacterial cell growth by measuring resazurin reduction incubated for 6 days by fluorescence microplate based assay; assay type: functional; details: LMG-17978, 144 h, time 6 day
Mycobacterium marinum [25] = experiment: In vivo antimycobacterial efficacy in Mycobacterium marinum expressing Wasabi infected zebrafish larvae assessed as prevention of bacterial load using fluorescence pixel count determination at 0.5 ug/ml treated for 2 to 4 days after 1 day post infection; assay type: functional, organism-based; details: dose 0.5 µg/ml, time 2-4 day; outline: as §1
[26] = Toxicity in noninfected zebrafish larvae assessed as larval development; parameters: species or system Danio rerio; details: in vivo
[27] = test system: Mycobacterium tuberculosis; experiment: Bactericidal activity against Non-replicating Mycobacterium tuberculosis ss18b-lux model assessed as decrease in luminescence at 10 to 10000 nM; assay type: functional, organism-based; details: dose 10-10000 nM, TDE = time-dependent effect
Outline: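 Non-replicating streptomycin-starved 18b-lux (14-day starvation) diluted to OD600 0.15 in white 96-well plates with compound and incubated at 37°C. Luminescence read on days 1, 2, 5 and 7 and expressed relative to no-antibiotic controls (n ≥ 3).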

Sequence of Type II NADH:quinone oxidoreductase Ndh (P95160 whole entry): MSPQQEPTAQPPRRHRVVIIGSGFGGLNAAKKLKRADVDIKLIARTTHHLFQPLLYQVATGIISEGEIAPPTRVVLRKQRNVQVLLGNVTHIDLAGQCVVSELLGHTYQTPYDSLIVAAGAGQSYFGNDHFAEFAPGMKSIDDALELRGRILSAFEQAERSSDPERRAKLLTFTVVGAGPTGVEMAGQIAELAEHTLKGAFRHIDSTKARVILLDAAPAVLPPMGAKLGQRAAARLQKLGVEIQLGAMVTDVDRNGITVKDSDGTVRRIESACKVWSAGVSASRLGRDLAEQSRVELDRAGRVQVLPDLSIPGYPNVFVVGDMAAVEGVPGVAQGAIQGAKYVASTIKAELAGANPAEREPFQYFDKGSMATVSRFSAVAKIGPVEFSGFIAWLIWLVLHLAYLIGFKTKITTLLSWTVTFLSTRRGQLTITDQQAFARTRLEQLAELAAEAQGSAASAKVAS

Structure (SMILES): CC(C)[C@H]1CO[C@]23CCN(Cc4ccc(Cl)cc4)C[C@H]2CCC(=O)N13
- MIC98 [1]: 0.25 µM (≈ 0.0907 µg/mL)
- IC50 [2]: 96 nM
- IC50 [3]: 28 nM

Structure (SMILES): CC(C)[C@H]1CO[C@]23CCN(Cc4ccc(OC(F)(F)F)cc4)C[C@H]2CCC(=O)N13
- Activity [4]: Non-Toxic
- MIC (Mycobacterium marinum [5]): 0.16 µM (≈ 0.066 µg/mL)
- MIC [6]: 0.13 µM (≈ 0.0536 µg/mL)
- MIC [7]: 8.1 µM (≈ 3.34 µg/mL)
- Activity (Mycobacterium marinum [8]): Active
- MIC (Klebsiella pneumoniae): > 100 µM
- Activity [9]: 0.8 log10CFU
- MIC98 [1]: 0.13 µM (≈ 0.0536 µg/mL)
- MIC [10]: 1.3 µM (≈ 0.536 µg/mL)
- MIC (Mycobacterium avium): 0.38 µM (≈ 0.157 µg/mL)
- MIC (Pseudomonas aeruginosa): > 100 µM
- MIC (Bacillus subtilis): > 100 µM
- inhibition [11]: Active
- MIC (Escherichia coli [12]): > 100 µM
- Activity (Mycobacterium marinum [13]): Active
- MIC (Escherichia coli [14]): 100 µM (≈ 41.2 µg/mL)
- logD [15]: 3.9
- MIC (Staphylococcus aureus): > 100 µM
- inhibition [16]: Dde
- IC50 [17]: 360 nM
- Drug metabolism [18]: Metabolite_Detected
- Activity (Mycobacterium marinum [19]): Active
- Activity [20]: 1 log10CFU
- Activity [21]: Dde
- Activity (Mycobacterium marinum [22]): Dde
- Time (Mycobacterium marinum [23]): 3 days
- MIC [24]: 8.1 µM (≈ 3.34 µg/mL)
- MIC (Acinetobacter baumannii): > 100 µM
- Activity (Mycobacterium marinum [25]): Active
- Activity [26]: Non-Toxic
- Activity [27]: Tde

Structure (SMILES): CC(C)(C)[C@H]1CO[C@]23CCN(Cc4ccccc4)C[C@H]2CCC(=O)N13
- MIC98 [1]: 25 µM (≈ 8.56 µg/mL)

Structure (SMILES): Cc1ccc(CN2CC[C@]34OC[C@H](C(C)C)N3C(=O)CC[C@@H]4C2)cc1
- MIC98 [1]: 1.7 µM (≈ 0.582 µg/mL)
